Compound activity deposited in PubChem BioAssay by several laboratories.
An excerpt weighted towards active compounds, which were near 5.8% of everything screened.
Cl transport mod: modulates chloride dependent transport by human KCC2; KCC2 cells, thallium flux FluoZin-2 fluorescence; B-score of Tl+ flux slope (higher = more flux/activation; lower = inhibition) at 10 µM; actives 2.2% (n = 190,000); AID 1456;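 active = thallium flux slope and its plate-corrected score both differing from the plate sample mean at a set confidence after two filtering rounds, in either direction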;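 note: slope of fluorescence scaled to starting intensity during 10 to 20 s after thallium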
WT yeast gro inh: growth inhibition of WT yeast, mitochondrial fusion screen; mitochondrial fusion phenotypic screen, WT strain; inhibition, % at 10 µM; actives 2.1% (n = 190,000); AID 1362; in the data active = inhibition above about 58%; tested in S. cerevisiae
ROMK mod: modulates human ROMK potassium channel activity; AID 1918; B-score at 10 µM; P48048; actives 2% (n = 130,000); Tet-inducible ROMK, thallium flux fluorescence; actives lie on both sides;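 active = signal ratio slope over the read window, or its plate-corrected B-score, at least 3 SD from the plate mean, either direction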;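 note: B-score of the F/F0 ratio slope over 7 to 12 s after thallium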
14-3-3 Bad PPI: disrupts binding of bovine 14-3-3 zeta to phospho-Bad peptide. TR-FRET 14-3-3zeta/Dy647-pBad peptide displacement, 1 h. P63103. inhibition, % at 21.7 µM. actives 0.71% (n = 220,000);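 active = inhibition above about 70%, limit read from the data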;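 note: 0% = full 14-3-3 plus peptide FRET controls and 100% = background without 14-3-3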
Target sequence (P63103 whole entry, looked up): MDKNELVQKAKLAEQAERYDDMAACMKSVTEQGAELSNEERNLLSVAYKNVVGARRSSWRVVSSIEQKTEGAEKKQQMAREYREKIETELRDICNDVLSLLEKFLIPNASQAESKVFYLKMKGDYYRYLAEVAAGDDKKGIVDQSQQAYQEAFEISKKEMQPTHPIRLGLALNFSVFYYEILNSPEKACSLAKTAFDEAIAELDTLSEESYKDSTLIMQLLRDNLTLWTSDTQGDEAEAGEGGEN
p47phox inh: inhibitors of human p47phox binding; P14598; p47phox/p22phox peptide binding, fluorescence polarization, 2 h; inhibition, % at 24.7 µM; actives 0.53% (n = 220,000);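 active = inhibition above about 30%, limit read from the data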;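 note: 0% = p47phox with labelled peptide and 100% = labelled peptide alone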
Target sequence (P14598 whole entry, looked up): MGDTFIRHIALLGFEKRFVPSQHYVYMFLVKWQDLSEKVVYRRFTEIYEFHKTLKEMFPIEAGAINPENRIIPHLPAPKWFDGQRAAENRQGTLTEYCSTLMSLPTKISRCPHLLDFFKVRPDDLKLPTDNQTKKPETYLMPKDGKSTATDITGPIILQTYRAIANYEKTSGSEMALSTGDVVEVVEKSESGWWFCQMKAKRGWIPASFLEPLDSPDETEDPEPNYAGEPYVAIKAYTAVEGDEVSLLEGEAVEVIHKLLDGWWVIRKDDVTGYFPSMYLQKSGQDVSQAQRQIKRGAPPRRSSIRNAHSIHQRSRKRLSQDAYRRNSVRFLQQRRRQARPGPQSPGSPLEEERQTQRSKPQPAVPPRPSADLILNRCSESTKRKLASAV
RBBP9 inh: blocks human serine hydrolase RBBP9; O75884; recombinant RBBP9, FP-Rh probe fluorescence polarization; inhibition, % at 7.94 µM; actives 0.2% (n = 220,000); AID 1515;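 active = inhibition above the campaign mean of all tested compounds plus 3 SD, cut at about 14% in these data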;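 note: plate controls were DMSO wells with RBBP9 for no effect and wells lacking RBBP9 protein for full effect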
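system = RBBP9 protein | input = RBBP9 at 2.5 µM in dispensed solution, before mixing | measured by = fluorescence polarization (mP), excitation 525 nm, emission 598 nm | incubation = enzyme-compound preincubation 30 min, then probe labeling 45 min, 25 °C | buffer or medium = Tris-NaCl-Pluronic buffer, pH 8.0 | compound = single dose 7.94 µM | also added = FP-Rh probe, 375 nM dispensing solution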
* = called active by the depositor; . = not tested or not shown; [ ] = another dose, or the depositor's remark.

SMILES | Cl transport mod | WT yeast gro inh | ROMK mod | 14-3-3 Bad PPI | p47phox inh | RBBP9 inh
CC(C)CSC1=NSC2=NC(=O)/C(=C\c3ccccc3)C(=N)N12 | 139* | 7.9 | 1.84* | 50.6 | -11.2 | -12.5
CCOC(=O)C1=C(O)/C(=C/c2ccc(CNC(=O)C(=O)Nc3ccc(C)cc3)o2)N=C1C | -0.824 | -7.0 | -2.08 | 10.0 | -22.3 | 0.7
CC(=O)CSc1ncnc2sc3c(c12)CCCC3 | 2.24 | 21.6 | -1.67 | 2.0 | 2.8 | -13.8
Cc1[nH]c2ccccc2c1C(=O)COC(=O)c1c(-c2c(F)cccc2Cl)noc1C | 0.333 | 85.3* | . | -1.3 | -4.4 | -18.6
CCOC(=O)c1cnc(SC)nc1Sc1cc(Cl)ccc1Cl | -0.291 | 71.4* | . | 14.7 | -8.9 | -6.4
O=C(N1CCCC1)C(F)(F)Oc1ccc(F)cc1 | 0.239 | 1.3 | 0.578 | -10.3 | -5.0 | -9.5
COc1ccc(NC(=O)c2ccc(-c3ccccc3Cl)o2)cc1 | -0.57 | 19.7 | 1.12 | 2.6 | -14.3 | -10.0
Cc1ccc(F)c(NC(=O)/C(C#N)=C(\O)c2ccc(C(C)(C)C)cc2)c1 | -5.63* | 9.9 | 5.67* | 0.9 | -7.3 | -10.0
Cc1n[nH]c(=O)n1-c1ccc(OCc2ccccc2)cc1 | -1.14 | 4.1 | 0.858 | -4.1 | -1.4 | 5.5
CSc1cccc(NC(=O)Nc2ccccc2C(N)=O)c1 | 0.191 | . | . | 1.6 | -0.4 | -6.0
COc1ccc(N=Nc2nc(-c3ccccc3)c(-c3ccccc3)[nH]2)cc1 | -1.03 | 47.8 | . | -2.1 | -51.2 | -39.9
CCOC(=O)c1c(NC(=O)C2CC2)sc2c1CC(C)(C)OC2 | . | . | . | 91.4* | 0.9 | -0.7
Cc1[nH]n(-c2ccc(F)cc2)c(=O)c1/C=N/c1sc2c(c1C#N)CCCC2 | . | 17.6 | -0.957 | 80.8* | -17.0 | -3.5
CCCSc1nc2c(c(=O)[nH]c(=O)n2C)n1Cc1ccc(C)cc1 | 0.611 | -11.7 | 0.532 | 10.9 | 33.3* | 1.9
O=C(NNC(=O)C1CC(c2cccnc2)=NO1)Nc1ccccc1F (centres undefined) | -0.0434 | -8.6 | 1.42 | -7.1 | -6.4 | -1.0
CCS(=O)(=O)c1ccc(O)c(NC(=O)Nc2ccccc2)c1 | -0.946 | 4.7 | . | -5.8 | -10.7 | -7.4
C=CCN1N=C(c2ccc(NC(=O)c3ccccc3)cc2)CSC1=O | . | -10.5 | -0.0517 | 5.0 | -10.1 | -5.0
Cc1ccccc1-n1c(SCC(=O)N/N=C/c2c(C)nn(-c3ccccc3)c2C)nc2ccccc2c1=O | 0.53 | 18.8 | 0.237 | 88.8* | -3.8 | -25.9
CCOC(=O)C1CCCN(Cc2ccccc2C)C1 (centres undefined) | -0.0206 | 25.7 | -0.777 | 75.6* | 9.4 | -5.8
Cc1cnc(NC(=O)c2c(O)c3cccc4c3n(c2=O)CCC4)s1 | -0.594 | -0.2 | . | -4.1 | 4.9 | -5.1
Cc1ccc(C(=O)NCCc2ccc(F)cc2)s1 | -1.29 | 29.9 | -1.56 | -2.0 | 0.8 | 6.9
CC(=O)Nc1ccc(Oc2cncc(Cl)c2)nc1 | -0.394 | . | 0.303 | 3.8 | -2.6 | -11.4
COc1ccc(CCNC(=S)Nc2cccc3ccccc23)cc1 | -0.00071 | 68.0* | . | 12.4 | -0.7 | -16.1
CC1CC2=C(NC(=S)NC2c2cccc(F)c2)/C(=C/c2cccc(F)c2)C1 (centres undefined) | 0.472 | 61.3* | -0.221 | -25.1 | -2.4 | -8.6
CCN(CC)CC#CCC(OC)(c1ccccc1)c1ccccc1 | . | 28.2 | -0.399 | 7.4 | 3.9 | -9.2
SMILES | Cl transport mod | WT yeast gro inh | ROMK mod | 14-3-3 Bad PPI | p47phox inh | RBBP9 inh
Cc1cccc(C)c1Nc1nnc(SCC(=O)c2ccc(Br)s2)s1 | -1.66 | 53.8 | . | -10.2 | -71.5 | -8.8
ClCc1ncc(-c2ccc(Cl)cc2)o1 | 0.445 | -6.5 | -0.739 | -5.3 | -2.0 | 0.0
O=C(OCC1OC2OC3(CCCCC3)OC2C2OC3(CCCCC3)OC12)c1ccccc1 (centres undefined) | 0.0283 | 73.7* | -0.327 | -0.6 | -8.7 | -6.4
O=C(O)CSc1ncnc2scc(-c3ccc(Br)cc3)c12 | 0.78 | . | 0.0411 | 5.0 | -9.8 | -6.8
O=C(O)c1ccccc1-n1ncc2c1/C(=C/c1ccc(Cl)cc1)CC2 | -2.49 | . | . | 79.0* | -9.2 | -9.0
Cc1cc(CCC(=O)O)c(C)cc1CCC(=O)O | 0.6 | -0.6 | -0.28 | 83.2* | 2.7 | -8.2
O=C(N/N=C/c1c(O)n(Cc2ccccc2)c(=O)c2ccccc12)c1cccnc1 | -3.17* | -4.1 | -4.45* | -11.4 | -16.8 | -4.6
CCOC(=O)C1(CCOc2ccccc2)CCN(Cc2cccc3nonc23)CC1 | -0.109 | 29.6 | -1.42 | -11.0 | -11.5 | -6.2
CN(CC(=O)NCCc1ccccc1)S(=O)(=O)c1cccs1 | 0.258 | -1.1 | . | 25.8 | -7.8 | -2.9
COc1ccc(-c2nsc3c(N4CCCCC4)ncnc23)cc1 | 0.101 | 7.9 | . | 3.1 | -22.3 | -8.9
O=C1CCC(C(=O)OCc2cc(=O)oc3ccc4ccccc4c23)=NN1 | -0.795 | . | -0.439 | 2.6 | 1.1 | 5.7
Cc1nn(-c2ccc(F)cc2)c(Cl)c1/C=C/C(=O)OCC(=O)Nc1c(F)c(F)c(F)c(F)c1F | -0.2 | 4.4 | -0.0443 | 5.9 | -6.4 | -10.1
Cc1cc2oc(C(=O)N(Cc3ccccc3)C3CCS(=O)(=O)C3)cc(=O)c2cc1Cl (centres undefined) | . | 3.4 | -0.0779 | 88.4*[fluorescence artefact?] | -5.4 | 2.7
Cc1ccnc(NC(=O)c2cc3c(=O)oc4ccc(C)cc4c3s2)c1 | 0.887 | . | -0.534 | 63.9 | 24.0 | -5.6
Cc1ccc(CN2CCN(C3CCOCC3)CC2CCO)cc1 (centres undefined) | . | 0.0 | 0.477 | -3.3 | -5.7 | 8.6
CC(=O)N(Cc1ccc(F)cc1)C1=C(NCCc2ccccc2)C(=O)c2ccccc2C1=O | 0.788 | 83.4* | -2.94 | -0.8 | -15.7 | 5.1
O=C(NC(=S)Nn1cnc2c(cnn2-c2ccccc2)c1=O)c1ccc(Oc2ccccc2)cc1 | 17.9* | 21.6 | 0.564 | -11.4 | -19.2 | -8.2
CC(=O)c1ccc(NC(=O)CO/N=C(\C)c2cccs2)cc1 | -0.294 | -9.1 | -0.25 | -9.9 | -10.8 | -3.0
CCCCn1c(-c2csc3c2CCCC3)n[nH]c1=S | 2.98* | 20.4 | -0.576 | -9.5 | -6.9 | 2.1
CN(C)Cc1c(-c2ccc(Cl)cc2)nc2ccc(Cl)cn12 | -0.552 | 16.3 | -1.31 | -4.7 | 0.5 | -3.2
Cc1noc(C)c1C(=O)OCC(=O)Nc1ccccc1Oc1ccccc1 | . | 59.0* | 0.126 | -19.7 | -6.4 | -1.1
O=C(c1noc2c1CCCC2)N1CCc2c([nH]c3ccccc23)C1c1ccccn1 (centres undefined) | . | 26.5 | -0.491 | -12.8 | -1.4 | -1.1
Cc1ccc(S(=O)(=O)NC(=O)c2ccc(-c3ccc(-c4ccccc4)cc3)o2)c(C)c1 | -2.9 | 25.7 | 2.2 | 30.5 | -6.4 | -12.5
Nc1ccc(Cc2nc3c(ccc4ccccc43)[nH]2)cc1 | -0.727 | -4.1 | . | -20.2 | -9.6 | -5.4
